This is a sample that favours compounds with a hit; in the whole collection about 11% have one here.
SF-1 act = activators of human nuclear receptor SF-1 | Q13285 | CHO-K1 Gal4-SF-1 LBD luciferase reporter; % increase over DMSO SF-1-specific signal | activation, % at 10 µM | 65,000 tested, 1.9% active;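 active = activation above the mean activation of all tested compounds plus 3 SD, cut at about 50% in these data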
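Test system: CHO-K1 cells with Gal4–hSF-1 LBD chimera plus Gal4-driven luciferase; Input: 4,000 cells/well; Compound: 10 µM only; Times: 20 h compound treatment, 37 °C; Measured by: steady-glow luciferase luminescence, read after 15 min reagent incubation; Measure: percent activation versus DMSO; Control set: DMSO and mock-transfected background; Replicates: one test per compound.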
D1 mod = D1 dopamine receptor (human) allosteric modulation. P21728. HEK293 D1, CRE-luciferase, dopamine EC30 potentiation; actives deviate in either direction. B-score at 10 µM. 58,000 tested, 5.9% active. AID 641;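 active = luminescence count or its row- and column-corrected plate score outside the 99.7% band of the plate's sample wells, on either side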
M1 agonist = M1 muscarinic receptor agonism; CHO-M1 cells, Fluo-4 calcium fluorescence, agonist mode; hits give high values; B-score at 10 µM; 64,000 tested, 3% active;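 active = fluorescence rise, raw or as B-score row- and column-corrected plate score, outside the 99.7% band of its plate's samples, either direction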
M1 antag = antagonists of rat M1 muscarinic receptor. B-score at 10 µM. CHO-M1 cells, Fluo-4 calcium, ACh EC80 antagonist mode; hits give low values. 64,000 tested, 3.4% active. P08482;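 active = calcium fluorescence response, raw or row-and-column corrected B-score, differing from the plate sample mean either way at a set confidence level, mostly lower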
Target sequence (P08482 whole entry, looked up): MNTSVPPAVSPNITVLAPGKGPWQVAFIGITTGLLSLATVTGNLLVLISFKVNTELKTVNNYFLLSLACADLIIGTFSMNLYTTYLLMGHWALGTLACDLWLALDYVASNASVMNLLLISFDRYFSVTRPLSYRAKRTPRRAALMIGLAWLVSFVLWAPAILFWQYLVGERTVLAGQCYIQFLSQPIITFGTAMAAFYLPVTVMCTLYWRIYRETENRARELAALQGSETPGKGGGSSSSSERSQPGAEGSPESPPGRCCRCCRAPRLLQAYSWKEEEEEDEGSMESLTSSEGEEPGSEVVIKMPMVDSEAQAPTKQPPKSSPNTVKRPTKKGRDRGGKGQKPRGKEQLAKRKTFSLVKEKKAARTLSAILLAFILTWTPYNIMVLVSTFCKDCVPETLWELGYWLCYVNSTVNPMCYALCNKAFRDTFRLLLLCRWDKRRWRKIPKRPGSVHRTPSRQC
RORA act = activators of human nuclear receptor RORA | CHO-K1 Gal4-RORA LBD luciferase reporter, luminescence; percent increase over mock-subtracted basal signal | activation, % at 10 µM | 65,000 tested, 1.5% active | AID 560;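 active = activation above the mean of all tested compounds plus 3 SD, cut at about 49% in these data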;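 also: 0% = DMSO-treated RORA cells and 100% = added signal equal to DMSO minus mock-transfected cells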
Htt clearance = mutant huntingtin protein clearance; inhibition, % at 1.5 µM; 47,000 tested, 0.42% active; HeLa Exon1htt(103Q)mCFP, aggregate imaging; zero = plate's median compound well;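 active = inhibition of aggregate fluorescence above about 70%, also judged a hit by eye on the cell image, limit read from the data, passing the limit was not always enough; inconclusive = no rule stated for this call; inactive = not judged a hit on image review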;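 also: cells exposed to compound for three days before fixation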
M1 ag confirm = confirmation of rat M1 muscarinic receptor agonists | fluorescence change (max-min) at 10 µM | 1,700 tested, 19% active | shares compounds with M1 agonist | CHO-M1 cells, Fluo-4 calcium fluorescence, agonist mode; actives lie on both sides;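 active = fluorescence change differs from the solvent-only DMSO control mean at a set confidence level in both duplicate runs; inconclusive = differs from solvent-only control mean in just one of two runs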;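 also: an EC20 dose of acetylcholine follows compound addition during the same imaging run; raw fluorescence intensity difference in instrument units with no normalization to controls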
M4 agonist ctr = counter-screen for M1 agonists: activity at rat M4 receptor. shares compounds with M1 agonist. CHO M4/Gqi5 cells, Fluo-4 calcium fluorescence, agonist mode; actives lie on both sides. fluorescence change (max-min) at 10 µM. 1,700 tested, 9% active;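 active = fluorescence change differing from the plate's solvent-only control wells at 99.7% confidence in both duplicates, whether higher or lower; inconclusive = differs from solvent controls in only one of two duplicates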
* marks the source's active call; other numbers are inactive results.

`CCOc1ccc(N(CC(=O)NC(C)CC)S(=O)(=O)c2c(C)noc2C)cc1` (configuration not stated) gave SF-1 act -3.7, D1 mod -1.17, M1 agonist 0.531, M1 antag 0.842 and RORA act 1.8.
`O=C(c1ccncc1)c1ccc(N2CCN(C3CC(=O)N(Cc4ccccc4)C3=O)CC2)cc1` (configuration not stated) gave SF-1 act 13.6, D1 mod -1, M1 agonist 20*, M1 antag -2.29*, RORA act 4.8, Htt clearance 15.5, M1 ag confirm -24.6* and M4 agonist ctr -49.1.
Cc1ccc(S(=O)(=O)N2CN(Cc3ccco3)c3nc4ccccc4nc32)cc1 was read as Htt clearance -8.6.
O=C(Nc1ccccc1)N1CCN(c2nc3ccccc3s2)CC1 was read as SF-1 act -12.6, D1 mod 0.215, M1 agonist 4.66*, M1 antag 1.21, RORA act -6.8, Htt clearance -30.5, M1 ag confirm -5.79 and M4 agonist ctr -12.9.
For CC(=O)c1cccc(NC(=O)C2CCCN(S(=O)(=O)c3cccc4cccnc34)C2)c1 (configuration not stated) the results were SF-1 act 12.9, D1 mod 0.134, M1 agonist 6.57*, M1 antag -0.016, RORA act 5.6, Htt clearance -10.0, M1 ag confirm -26.1* and M4 agonist ctr inconclusive.
`CCc1ccc(C2C(C#N)=C(N)SC(N)=C2C#N)cc1` gave SF-1 act -24.6, D1 mod 1.9, M1 agonist -1.93, M1 antag 0.243 and RORA act 7.7.
Cc1nn(C(=O)c2ccccc2)c2c1C(=O)CC(C)(C)C2 was read as SF-1 act -11.8, M1 agonist 9.72*, M1 antag -0.0347, RORA act -10.9, Htt clearance -48.8, M1 ag confirm -8.51 and M4 agonist ctr inconclusive.
CNC(=O)c1cc2ccc(OC)cc2oc1=O was read as SF-1 act 12.0, D1 mod -1.32, M1 agonist 3.77*, M1 antag -2.31*, RORA act -7.3, M1 ag confirm 132* and M4 agonist ctr 92.8.
CCn1c(SCC(=O)N2CCCc3ccccc32)nc2ccccc2c1=O was read as SF-1 act -18.1, D1 mod 1.55, M1 agonist 3.11*, M1 antag 0.438, RORA act -15.7, M1 ag confirm -6.22 and M4 agonist ctr -47.1.
For Cc1nn(-c2ccccc2)c(=S)n1-c1ccccc1 the results were SF-1 act -2.2, D1 mod -0.273, M1 agonist -0.293, M1 antag 0.00409, RORA act -11.2 and Htt clearance 19.0.
For CN1CCc2c(sc3c2C(=O)NC(c2cccc(OC(=O)c4cccs4)c2)N3)C1 (configuration not stated) the results were SF-1 act 57.9*, D1 mod -0.9, M1 agonist 5.72*, M1 antag -0.0138, RORA act 62.3*, M1 ag confirm 38.8 and M4 agonist ctr 41.1.
For COC(=O)Nc1ccc(S(=O)(=O)N2c3ccccc3CCC2C)cc1 (configuration not stated) the results were SF-1 act 4.8, D1 mod -1.55, M1 agonist -0.0162, M1 antag -1.03 and RORA act 14.9.
For CCCOC1CCCN(C(=O)c2cc(Cl)c(Cl)cc2C(=O)O)C1 (configuration not stated) the results were SF-1 act -17.6, D1 mod 0.188, M1 agonist 36.9*, M1 antag -3.43*, RORA act 5.9, M1 ag confirm 329* and M4 agonist ctr -23.7.
O=C1CCCc2c1cc(C(=O)NCc1ccco1)c(=O)n2-c1ccc(Cl)cc1 was read as SF-1 act 5.7, D1 mod 0.234, M1 agonist -0.349, M1 antag -0.132 and RORA act -9.2.
For CC1CN(S(=O)(=O)c2ccc(NC(=O)c3ccco3)cc2)CC(C)O1 (configuration not stated) the results were SF-1 act -16.1, M1 agonist 12*, M1 antag -0.00709, RORA act -21.2, M1 ag confirm -12.2 and M4 agonist ctr -31.5.
For CC(=O)Nc1cccc(NC(=O)CSc2nnc(Cc3cccn3C)n2-c2ccc(C)cc2)c1 the results were SF-1 act 1.9, D1 mod -0.035, M1 agonist -0.401, M1 antag 1.28 and RORA act -10.3.
`CN(C)c1ccc(C2C=C(c3ccc(Cl)cc3OC(F)F)Nc3ncnn32)cc1` (configuration not stated) gave SF-1 act -13.1, D1 mod -0.177, M1 agonist 17.8*, M1 antag 0.0117, RORA act 26.3, M1 ag confirm 84.5* and M4 agonist ctr 59.6.
Screening O=[N+]([O-])c1ccc(-c2nnc(CSc3nc(-c4ccccc4)nc4ccc(F)cc34)o2)cc1 returned Htt clearance -28.6.
For CS(=O)(=O)N(CC(=O)NCc1cccnc1)Cc1ccc(Cl)cc1 the results were SF-1 act -14.7, D1 mod -0.38, M1 agonist 0.364, M1 antag -0.29 and RORA act 0.7.
For CCOC(=O)c1nc(N2CCN(C(=O)OCC)CC2)c2c3c(sc2n1)CCCC3 the results were SF-1 act 11.2, M1 agonist 9.16*, M1 antag -0.449, RORA act 19.0, Htt clearance 33.5, M1 ag confirm inconclusive and M4 agonist ctr -63.3.
For COc1ccc(OC)c(CCNC(=O)Cn2sc3nc(C)cc(C)c3c2=O)c1 the results were SF-1 act -24.2, D1 mod -0.0458, M1 agonist 7.98*, M1 antag -0.487, RORA act -4.2, M1 ag confirm inconclusive and M4 agonist ctr -27.6.
`COc1ccc(-c2nnc3sc(CN4C(=O)c5ccccc5C4=O)nn23)cc1` gave SF-1 act -12.0, D1 mod -0.209, M1 agonist 0.98, M1 antag -1.92 and RORA act 4.6.
For COc1cc(C#CC#CCN2CCCCC2)ccc1O the results were SF-1 act -15.8, D1 mod 0.136, M1 agonist 0.223, M1 antag -0.256, RORA act 19.8 and Htt clearance -34.7.
Screening O=C(Nc1ccccc1)Nc1ccc(S(=O)(=O)N2CCCCC2)cc1 returned SF-1 act 8.3, D1 mod -0.882, M1 agonist 3.49*, M1 antag -0.67, RORA act 3.6, Htt clearance -6.9, M1 ag confirm -13.8 and M4 agonist ctr -28.1.
For Cc1n[nH]c(C)c1S(=O)(=O)N(CC(=O)NC1CCCC1)c1ccc(C(C)C)cc1 the results were SF-1 act -8.3, D1 mod -0.0244, M1 agonist 3.88*, M1 antag -0.224, RORA act 1.9, Htt clearance 41.6, M1 ag confirm -19.1 and M4 agonist ctr -48.3.

Source: PubChem BioAssay (several laboratories)
